Assay results reported in ChEMBL document CHEMBL3616464, “One-pot synthesis of podophyllotoxin-thiourea congeners by employing NH₂SO₃H/NaI: Anticancer activity, DNA topoisomerase-II inhibition, and apoptosis inducing agents” (Bioorg Med Chem Lett, 2015).
pIC50: −log10 of the molar value. Calls of active or inactive are those of the source. The rule behind the calls is not given here.

How the values were obtained:
DU-145 [1] = test: Induction of apoptosis in human DU145 cells assessed as destructive fragmentation of nuclei at 250 nM after 48 hrs using acridine orange and ethidium bromide staining by fluorescence microscopic analysis; type: functional, cell-based
Outline: (§1)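 DU-145 cells treated with 125, 250 or 500 nM for 48 h, then stained with acridine orange/ethidium bromide. Nuclear and chromatin morphology scored by fluorescence microscopy. Live cells appear green and late apoptotic nuclei red with EB. Untreated cells serve as control.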

DU-145 [2] = test: Induction of apoptosis in human DU145 cells assessed as live cells at 125 nM after 48 hrs using Annexin-V and propidium iodide staining (reference value: 86%); type: functional
A549 = test: Cytotoxicity against human A549 cells after 48 hrs by MTT assay; type: functional, cell-based; details: A549, 48 h
[3] = Therapeutic index, ratio of IC50 for human RWPE1 cells to IC50 for human DU145 cells; type: cell-based; details: RWPE1 cells versus DU145 cells, read-out: Ratio IC50
Outline: (§2)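 Selectivity expressed as the fold by which the IC50 in normal prostate epithelial RWPE-1 cells exceeds the IC50 in the prostate cancer line (DU-145 or LNCaP).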

DU-145 [4] = test: Induction of apoptosis in human DU145 cells assessed as cell membrane blebbing at 125 to 500 nM after 48 hrs by phase-contrast microscopic analysis; type: functional, cell-based
Outline: (§3)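 DU-145 cells treated with 125, 250 or 500 nM for 48 h. Morphology (chromatin condensation, nuclear fragmentation, membrane blebbing, apoptotic bodies) examined under phase-contrast light microscope and compared with untreated control.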

DU-145 [5] = test: Cell cycle arrest in human DU145 cells assessed as accumulation at S phase at 125 nM after 48 hrs by propidium iodide staining (reference value: 9.1%); type: functional
[6] = Cytotoxicity against human RWPE1 cells after 48 hrs by MTT assay; type: cell-based; details: RWPE-1, 48 h
[7] = Cytotoxicity against human HGC cells after 48 hrs by MTT assay; type: functional, cell-based
DU-145 [8] = test: Induction of apoptosis in human DU145 cells assessed as chromatin condensation at 125 nM after 48 hrs using acridine orange and ethidium bromide staining by fluorescence microscopic analysis; type: functional, cell-based; outline: as §1
DU-145 [9] = test: Induction of apoptosis in human DU145 cells assessed as late apoptotic cells at 125 nM after 48 hrs using Annexin-V and propidium iodide staining (reference value: 9.32%); type: functional
DU-145 [10] = test: Induction of apoptosis in human DU145 cells assessed as chromatin condensation at 125 to 500 nM after 48 hrs by phase-contrast microscopic analysis; type: functional, cell-based; outline: as §3
DU-145 [11] = test: Induction of apoptosis in human DU145 cells assessed as late apoptotic cells at 250 nM after 48 hrs using Annexin-V and propidium iodide staining (reference value: 9.32%); type: functional
DU-145 [12] = test: Cell cycle arrest in human DU145 cells assessed as accumulation at G2/M phase at 500 nM after 48 hrs by propidium iodide staining (reference value: 22.5%); type: functional
DU-145 [13] = test: Induction of apoptosis in human DU145 cells assessed as dead cells at 250 nM after 48 hrs using Annexin-V and propidium iodide staining (reference value: 3.28%); type: functional
DU-145 [14] = test: Cell cycle arrest in human DU145 cells assessed as accumulation at G2/M phase at 250 nM after 48 hrs by propidium iodide staining (reference value: 22.5%); type: functional
LNCaP = test: Cytotoxicity against human LNCAP cells after 48 hrs by MTT assay; type: functional, cell-based
DU-145 [15] = test: Induction of apoptosis in human DU145 cells assessed as irregular distribution of chromatin at 250 nM after 48 hrs using acridine orange and ethidium bromide staining by fluorescence microscopic analysis; type: functional, cell-based; outline: as §1
DU-145 [16] = test: Induction of apoptosis in human DU145 cells assessed as cell membrane blebbing at 125 nM after 48 hrs using acridine orange and ethidium bromide staining by fluorescence microscopic analysis; type: functional, cell-based; outline: as §1
[17] = Therapeutic index, ratio of IC50 for human RWPE1 cells to IC50 for human LNCAP cells; type: cell-based; details: RWPE1 cells versus LNCAP cells, read-out: Ratio IC50; outline: as §2
DU-145 [18] = test: Cell cycle arrest in human DU145 cells assessed as accumulation at G0/G1 phase at 250 nM after 48 hrs by propidium iodide staining (reference value: 43.5%); type: functional
DU-145 [19] = test: Induction of apoptosis in human DU145 cells assessed as nuclear fragmentation at 125 to 500 nM after 48 hrs by phase-contrast microscopic analysis; type: functional, cell-based; outline: as §3
DU-145 [20] = test: Induction of apoptosis in human DU145 cells assessed as reduction of cell population at 500 nM after 48 hrs by phase-contrast microscopic analysis; type: functional, cell-based; outline: as §3
DU-145 [21] = test: Induction of apoptosis in human DU145 cells assessed as dead cells at 125 nM after 48 hrs using Annexin-V and propidium iodide staining (reference value: 3.28%); type: functional
DU-145 [22] = test: Induction of apoptosis in human DU145 cells assessed as horseshoe-shaped cells at 125 nM after 48 hrs using acridine orange and ethidium bromide staining by fluorescence microscopic analysis; type: functional, cell-based; outline: as §1
MDA-MB-231 = test: Cytotoxicity against human MDA-MB-231 cells after 48 hrs by MTT assay; type: functional, cell-based; details: MDA-MB-231, 48 h
DU-145 [23] = test: Induction of apoptosis in human DU145 cells assessed as formation of apoptotic bodies at 125 to 500 nM after 48 hrs by phase-contrast microscopic analysis; type: functional, cell-based; outline: as §3
DU-145 [24] = test: Induction of apoptosis in human DU145 cells assessed as early apoptotic cells at 250 nM after 48 hrs using Annexin-V and propidium iodide staining (reference value: 1.40%); type: functional
DU-145 [25] = test: Cell cycle arrest in human DU145 cells assessed as accumulation at S phase at 500 nM after 48 hrs by propidium iodide staining (reference value: 9.1%); type: functional
DU-145 [26] = test: Induction of apoptosis in human DU145 cells assessed as live cells at 500 nM after 48 hrs using Annexin-V and propidium iodide staining (reference value: 86%); type: functional
DU-145 [27] = test: Cell cycle arrest in human DU145 cells assessed as accumulation at S phase at 250 nM after 48 hrs by propidium iodide staining (reference value: 9.1%); type: functional
DU-145 [28] = test: Induction of apoptosis in human DU145 cells assessed as dead cells at 500 nM after 48 hrs using Annexin-V and propidium iodide staining (reference value: 3.28%); type: functional
DU-145 [29] = test: Cell cycle arrest in human DU145 cells assessed as accumulation at G2/M phase at 125 nM after 48 hrs by propidium iodide staining (reference value: 22.5%); type: functional
DU-145 [30] = test: Induction of apoptosis in human DU145 cells assessed as condensed chromatin at 500 nM after 48 hrs using acridine orange and ethidium bromide staining by fluorescence microscopic analysis; type: functional, cell-based; outline: as §1
DU-145 [31] = test: Induction of apoptosis in human DU145 cells assessed as early apoptotic cells at 125 nM after 48 hrs using Annexin-V and propidium iodide staining (reference value: 1.40%); type: functional
DU-145 [32] = test: Induction of apoptosis in human DU145 cells assessed as live cells at 250 nM after 48 hrs using Annexin-V and propidium iodide staining (reference value: 86%); type: functional
DU-145 [33] = test: Induction of apoptosis in human DU145 cells assessed as late apoptotic cells at 500 nM after 48 hrs using Annexin-V and propidium iodide staining (reference value: 9.32%); type: functional
DU-145 [34] = test: Cell cycle arrest in human DU145 cells assessed as accumulation at G0/G1 phase at 500 nM after 48 hrs by propidium iodide staining (reference value: 43.5%); type: functional
DU-145 [35] = test: Cell cycle arrest in human DU145 cells assessed as accumulation at G0/G1 phase at 125 nM after 48 hrs by propidium iodide staining (reference value: 43.5%); type: functional
DU-145 [36] = test: Induction of apoptosis in human DU145 cells assessed as late apoptotic cells at 500 nM after 48 hrs by phase-contrast microscopic analysis; type: functional, cell-based; outline: as §3
DU-145 [37] = test: Induction of apoptosis in human DU145 cells assessed as late apoptotic cells at 500 nM after 48 hrs using acridine orange and ethidium bromide staining by fluorescence microscopic analysis; type: functional, cell-based; outline: as §1
DU-145 [38] = test: Induction of apoptosis in human DU145 cells assessed as early apoptotic cells at 500 nM after 48 hrs using Annexin-V and propidium iodide staining (reference value: 1.40%); type: functional
DU-145 [39] = test: Cytotoxicity against human DU145 cells after 48 hrs by MTT assay; type: functional, cell-based; details: DU-145, 48 h
[40] = target: DNA topoisomerase 2-alpha (Homo sapiens) (UniProt P11388); test: Inhibition of topoisomerase-2 (unknown origin) using kDNA assessed as increase of catenated kDNA level at 50 to 100 uM after 10 mins using ethidium bromide staining by agarose gel electrophoresis
DNA topoisomerase 2-alpha (Homo sapiens), sequence (P11388 whole entry): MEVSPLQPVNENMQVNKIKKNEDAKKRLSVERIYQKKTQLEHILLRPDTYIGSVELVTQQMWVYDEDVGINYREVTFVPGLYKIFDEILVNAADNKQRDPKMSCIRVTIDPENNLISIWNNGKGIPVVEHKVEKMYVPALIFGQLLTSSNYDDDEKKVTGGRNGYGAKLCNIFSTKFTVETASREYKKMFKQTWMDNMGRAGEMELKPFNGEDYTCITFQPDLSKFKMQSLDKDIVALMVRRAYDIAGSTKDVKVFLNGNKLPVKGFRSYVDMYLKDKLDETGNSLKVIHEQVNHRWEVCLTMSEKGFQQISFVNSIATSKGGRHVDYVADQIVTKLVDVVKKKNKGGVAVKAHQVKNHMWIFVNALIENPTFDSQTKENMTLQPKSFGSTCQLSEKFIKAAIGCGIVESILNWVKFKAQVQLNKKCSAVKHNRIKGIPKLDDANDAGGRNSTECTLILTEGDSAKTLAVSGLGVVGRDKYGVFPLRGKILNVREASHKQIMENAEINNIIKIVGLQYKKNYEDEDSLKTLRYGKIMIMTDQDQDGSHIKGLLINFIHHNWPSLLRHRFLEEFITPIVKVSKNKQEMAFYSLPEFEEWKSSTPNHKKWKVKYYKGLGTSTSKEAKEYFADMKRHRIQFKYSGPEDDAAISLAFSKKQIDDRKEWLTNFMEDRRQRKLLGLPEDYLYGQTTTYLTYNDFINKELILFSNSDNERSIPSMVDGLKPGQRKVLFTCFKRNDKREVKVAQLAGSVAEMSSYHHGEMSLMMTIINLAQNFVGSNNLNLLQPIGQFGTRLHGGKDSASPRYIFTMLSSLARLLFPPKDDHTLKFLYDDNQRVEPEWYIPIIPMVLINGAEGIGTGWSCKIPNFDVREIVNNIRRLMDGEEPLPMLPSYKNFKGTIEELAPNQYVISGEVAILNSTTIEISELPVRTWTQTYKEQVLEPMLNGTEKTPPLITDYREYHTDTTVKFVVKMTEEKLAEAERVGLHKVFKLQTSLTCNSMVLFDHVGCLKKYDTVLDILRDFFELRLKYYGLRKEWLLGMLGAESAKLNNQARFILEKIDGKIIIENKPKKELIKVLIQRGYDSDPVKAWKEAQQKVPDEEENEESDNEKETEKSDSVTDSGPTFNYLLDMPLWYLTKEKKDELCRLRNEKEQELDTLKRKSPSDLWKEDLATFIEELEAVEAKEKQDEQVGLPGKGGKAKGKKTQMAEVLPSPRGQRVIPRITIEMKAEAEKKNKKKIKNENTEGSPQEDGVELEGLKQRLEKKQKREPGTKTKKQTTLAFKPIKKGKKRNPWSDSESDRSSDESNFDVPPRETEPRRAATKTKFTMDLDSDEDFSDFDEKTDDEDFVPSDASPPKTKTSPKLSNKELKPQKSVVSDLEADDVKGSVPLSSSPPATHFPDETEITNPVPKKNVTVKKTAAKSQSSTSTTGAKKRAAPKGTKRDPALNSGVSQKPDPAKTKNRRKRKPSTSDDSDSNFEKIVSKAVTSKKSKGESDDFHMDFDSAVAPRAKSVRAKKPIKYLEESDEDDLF
Outline: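 Topoisomerase II drug screening kit, with catenated DNA incubated with topoisomerase II (5 units) and test agent at 50 or 100 µM. Etoposide at 100 µM serves as standard. Products resolved on gel: catenated DNA is retained in the wells, and nicked/relaxed circular and linear forms are distinguished.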

In the case of `COc1ccc(NC(=S)N[C@@H]2c3cc4c(cc3[C@@H](c3cc(OC)c(OC)c(OC)c3)[C@H]3C(=O)OC[C@@H]32)OCO4)cc1`, the Activity (DU-145 [1]) was “Active”, the Activity (DU-145 [2]) was 74.57% and the pIC50 (A549) was 4.42. The selectivity ratio [3] was 81.7, the Activity (DU-145 [4]) was “Active” and the Activity (DU-145 [5]) was 19.5%. For the same molecule, the pIC50 [6] was 4.39, the pIC50 [7] was 5.41 and the Activity (DU-145 [8]) was “Active”. For the same molecule, the Activity (DU-145 [9]) was 16.75%, the Activity (DU-145 [10]) was “Active” and the Activity (DU-145 [11]) was 22.55%. It also gave an Activity (DU-145 [12]) of 41.7%, an Activity (DU-145 [13]) of 2.3% and an Activity (DU-145 [14]) of 26.3%. The pIC50 (LNCaP) was 4.76, the Activity (DU-145 [15]) was “Active” and the Activity (DU-145 [16]) was “Active”. The selectivity ratio [17] was 2.3, the Activity (DU-145 [18]) was 28.4% and the Activity (DU-145 [19]) was “Active”. For the same molecule, the Activity (DU-145 [20]) was “Active”, the Activity (DU-145 [21]) was 3.38% and the Activity (DU-145 [22]) was “Active”. The pIC50 (MDA-MB-231) was 4.74, the Activity (DU-145 [23]) was “Active” and the Activity (DU-145 [24]) was 15.35%. For the same molecule, the Activity (DU-145 [25]) was 14.8%, the Activity (DU-145 [26]) was 27.87% and the Activity (DU-145 [27]) was 30.8%. The Activity (DU-145 [28]) was 1.07%, the Activity (DU-145 [29]) was 27.9% and the Activity (DU-145 [30]) was “Active”. It also gave an Activity (DU-145 [31]) of 5.31%, an Activity (DU-145 [32]) of 59.8% and an Activity (DU-145 [33]) of 26.68%. For the same molecule, the Activity (DU-145 [34]) was 27.8%, the Activity (DU-145 [35]) was 33.5% and the Activity (DU-145 [36]) was “Active”. For the same molecule, the Activity (DU-145 [37]) was “Active”, the Activity (DU-145 [38]) was 44.38% and the pIC50 (DU-145 [39]) was 6.30. For the same molecule, the inhibition [40] was “Active”.
